Reference: ChEMBL document CHEMBL1139477, “Synthesis and evaluation of estrogen receptor ligands with bridged oxabicyclic cores containing a diarylethylene motif: estrogen antagonists of unusual structure” (J Med Chem, 2005)
Calls of active or inactive are those of the source. The calls are words filed in the database; no cut-off is given here.

Tests used:
[1] = molecular target: T1, Estrogen receptor (Homo sapiens) (UniProt P03372); test: Displacement of [3H]estradiol from human ERalpha relative to estradiol
T1 sequence (whole entry): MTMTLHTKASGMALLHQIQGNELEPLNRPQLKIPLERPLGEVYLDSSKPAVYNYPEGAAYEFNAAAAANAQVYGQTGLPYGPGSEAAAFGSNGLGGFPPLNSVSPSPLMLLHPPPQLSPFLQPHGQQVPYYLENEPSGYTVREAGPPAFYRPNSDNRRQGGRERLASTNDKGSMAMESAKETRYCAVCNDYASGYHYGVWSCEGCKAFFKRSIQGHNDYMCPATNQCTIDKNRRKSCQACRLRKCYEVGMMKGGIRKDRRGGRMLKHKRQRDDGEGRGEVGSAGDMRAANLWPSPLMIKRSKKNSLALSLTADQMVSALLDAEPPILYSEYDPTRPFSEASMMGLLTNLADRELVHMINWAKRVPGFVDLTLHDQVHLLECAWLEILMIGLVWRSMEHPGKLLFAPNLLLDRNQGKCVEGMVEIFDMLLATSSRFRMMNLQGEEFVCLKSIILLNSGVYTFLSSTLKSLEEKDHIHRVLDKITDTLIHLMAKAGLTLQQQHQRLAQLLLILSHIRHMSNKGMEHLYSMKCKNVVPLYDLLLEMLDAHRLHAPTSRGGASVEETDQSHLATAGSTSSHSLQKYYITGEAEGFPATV

[2] = molecular target: Estrogen receptor (Homo sapiens) (UniProt Q92731+P03372); test: Ratio of RBA for human estrogen receptor alpha to RBA for human estrogen receptor beta; assay type: protein assay
[3] = molecular target: Estrogen receptor beta (Homo sapiens) (UniProt Q92731); test: Displacement of [3H]estradiol from human ERbeta relative to estradiol
[4] = molecular target: T1, Estrogen receptor (Homo sapiens); test: Activity at ERalpha in human HEC1 cells assessed as antagonism of estradiol-activated transcription activation relative to estradiol; assay type: functional, cell-based; settings: HEC-1
How it was run: (§1)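 HEC-1 cells kept in phenol red MEM with 5% calf serum plus 5% fetal calf serum, then plated in phenol red-free Improved MEM with 5% charcoal dextran-treated calf serum. Lipofectin transfection for 5 h at 37 °C with full-length human ERα or ERβ vector, 2ERE-pS2-Luc and pCMV β-galactosidase control. Ligand, 10^-8 to 10^-5 M, given with 1 nM estradiol for 24 h. Luciferase read, as percent of 10^-9 M estradiol alone. Two or more experiments.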

[5] = molecular target: Estrogen receptor beta (Homo sapiens) (UniProt Q92731); test: Activity at ERbeta in human HEC1 cells assessed as antagonism of estradiol-activated transcription activation relative to estradiol; assay type: functional, cell-based; settings: HEC-1; how it was run: as §1

Sequence of Estrogen receptor (Homo sapiens) (UniProt Q92731+P03372) (Q92731 whole entry, looked up, one chain of several): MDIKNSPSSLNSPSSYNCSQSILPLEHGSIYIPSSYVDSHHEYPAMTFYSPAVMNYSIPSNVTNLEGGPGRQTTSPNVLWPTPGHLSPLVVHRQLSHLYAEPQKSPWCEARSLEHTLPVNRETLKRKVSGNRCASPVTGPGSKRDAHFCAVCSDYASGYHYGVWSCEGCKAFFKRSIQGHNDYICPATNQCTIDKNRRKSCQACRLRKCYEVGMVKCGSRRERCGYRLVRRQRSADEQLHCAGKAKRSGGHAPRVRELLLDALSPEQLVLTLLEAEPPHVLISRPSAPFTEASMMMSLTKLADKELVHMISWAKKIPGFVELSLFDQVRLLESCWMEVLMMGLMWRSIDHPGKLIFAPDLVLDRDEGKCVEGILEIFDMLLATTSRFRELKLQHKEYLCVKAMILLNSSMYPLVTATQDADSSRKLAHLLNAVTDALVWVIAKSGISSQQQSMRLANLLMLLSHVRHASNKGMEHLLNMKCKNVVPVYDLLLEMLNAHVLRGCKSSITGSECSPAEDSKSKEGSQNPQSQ
Sequence of Estrogen receptor beta (Homo sapiens) (Q92731 whole entry): as the sequence (Q92731 whole entry, looked up, one chain of several) above

| RBA [1] [%] | Ratio [2] | RBA [3] [%] | Activity [4] | Activity [5] | Structure (SMILES) |
| --- | --- | --- | --- | --- | --- |
| 0.1 | 1.3 | 0.077 | – | – | CCS(=O)(=O)C1CC2OC1C(c1ccc(O)cc1)=C2c1ccc(O)cc1 (configuration not stated) |
| 0.9 | 4.3 | 0.21 | – | – | O=S(=O)(Oc1ccccc1)C1CC2OC1C(c1cccc(O)c1)=C2c1ccc(O)cc1 (configuration not stated) |
| 0.32 | 3.3 | 0.1 | – | – | COc1ccc(OS(=O)(=O)C2CC3OC2C(c2ccc(O)cc2)=C3c2ccc(O)cc2)cc1 (configuration not stated) |
| 0.021 | 0.58 | 0.036 | – | – | CCOC(=O)C1C2OC(C(c3ccc(O)cc3)=C2c2ccc(O)cc2)C1C(=O)OCC (configuration not stated) |
| 0.068 | 0.57 | 0.12 | – | – | O=S(=O)(Oc1ccccc1)C1CC2OC1C(c1ccccc1)=C2c1ccccc1 (configuration not stated) |
| 0.068 | 1 | 0.066 | – | – | COc1ccc(C2=C(c3ccc(O)cc3)C3CC(S(=O)(=O)c4ccccc4)C2O3)cc1 (configuration not stated) |
| 4.1 | – | – | – | – | O=S(=O)(Oc1ccccc1)[C@H]1CC2OC1C(c1ccc(O)cc1)=C2c1ccc(O)cc1 (stereo in doubt; endo) |
| – | – | – | Active | Active | O=S(=O)(Oc1ccccc1)[C@H]1CC2OC1C(c1ccc(O)cc1)=C2c1ccc(O)cc1 (stereo in doubt; exo) |
| 0.008 | 0.62 | 0.013 | – | – | O=S(=O)(c1ccccc1)C1CC2OC1C(c1ccccc1)=C2c1ccccc1 (configuration not stated) |
| 0.069 | 1.9 | 0.037 | – | – | O=S(=O)(c1ccccc1)C1CC2OC1C(c1cccc(O)c1)=C2c1ccc(O)cc1 (configuration not stated) |
| 0.02 | 0.8 | 0.025 | – | – | CN1C(=O)C2C3OC(C(c4ccc(O)cc4)=C3c3ccc(O)cc3)C2C1=O (configuration not stated) |
| 2.2 | 14 | 0.16 | – | – | O=S(=O)(Oc1ccc(O)cc1)C1CC2OC1C(c1ccc(O)cc1)=C2c1ccc(O)cc1 (configuration not stated) |
| 0.022 | 0.82 | 0.027 | – | – | O=S(=O)(Oc1ccc(O)cc1)[C@H]1CC2OC1C(c1ccccc1)=C2c1ccccc1 (stereo in doubt; exo) |
| 0.025 | 0.86 | 0.029 | – | – | O=S(=O)(Oc1ccc(O)cc1)[C@H]1CC2OC1C(c1ccccc1)=C2c1ccccc1 (stereo in doubt; endo) |
| 0.64 | 11 | 0.059 | Active | Active | O=S(=O)(c1ccccc1)C1CC2OC1C(c1ccc(O)cc1)=C2c1ccc(O)cc1 (configuration not stated) |
| 0.98 | 8.9 | 0.11 | – | – | COc1ccc(C2=C(c3ccc(O)cc3)C3CC(S(=O)(=O)Oc4ccccc4)C2O3)cc1 (configuration not stated) |
| 0.014 | 0.7 | 0.02 | – | – | O=C1OC(=O)C2C3OC(C(c4ccccc4)=C3c3ccccc3)C12 (configuration not stated) |
| 0.009 | 1.5 | 0.006 | – | – | COC(=O)C1=C(C(=O)OC)C2OC1C(c1ccc(O)cc1)=C2c1ccc(O)cc1 |
| 0.013 | 0.77 | 0.017 | – | – | O=C1C2C3OC(C(c4ccc(O)cc4)=C3c3ccc(O)cc3)C2C(=O)N1c1ccccc1 (configuration not stated) |

| Structure (SMILES) | RBA [1] [%] | Ratio [2] | RBA [3] [%] | Activity [4] | Activity [5] |
| --- | --- | --- | --- | --- | --- |
| COC(=O)C1=C(c2ccccc2)C2OC1C(c1ccccc1)=C2c1ccccc1 (configuration not stated) | 0.007 | 0.29 | 0.024 | – | – |
| COC(=O)C1=C(c2ccc(O)cc2)C2OC1C(c1ccccc1)=C2c1ccccc1 (configuration not stated) | 0.012 | 0.39 | 0.031 | – | – |
